Most compounds without a hit are left out; they make up all but 6.1% or so of the library.
WT yeast gro inh = growth inhibition of WT yeast, mitochondrial fusion screen; mitochondrial fusion phenotypic screen, WT strain; inhibition, % at 10 µM; actives 2.1% (n = 190,000); in the data active = inhibition above about 58%; tested in S. cerevisiae
Measles CPE = protection of cells from measles virus; Measles virus-infected cells, CPE protection, absorbance; protection (pct of control), % at 4 µM; actives 1.5% (n = 140,000); in the data active = protection mostly above about 24%, no sharp cut-off; inactive = mostly below about 26%
hDAT+cocaine = modulates human dopamine transporter uptake under cocaine | actives 1.3% (n = 110,000) | AID 449768 | B-score at 10 µM | Q01959 | LLC-PK1 hDAT cells, [14C]-dopamine uptake with cocaine IC80; actives deviate in either direction;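 active = Z score or B-score, a plate-position-corrected score, falls beyond the plate's 99.7% confidence bounds, in either direction; inactive = both scores lie inside the 99.7% bounds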;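 note: scored against the spread of the other compound wells on the same plate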
Yeast life ext = extends the lifespan of yeast. S. cerevisiae growth with nicotinamide, OD615; deaD strain in restrictive glucose medium. inhibition of the nicotinamide effect, % at 10 µM. actives 0.68% (n = 130,000). AID 775;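 active = inhibition above a set limit, placed 3 SD over the median of all compounds, cut at about 26% in these data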;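 note: 0% = nicotinamide-treated wells and 100% = cells grown without nicotinamide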
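Material: Modified budding yeast, DeaD strain | Medium: Restrictive glucose medium | Probe or stimulus: 1.5 mM nicotinamide | Dosing: Single dose 10 µM compound, 0.25% DMSO | Times: 48 h at 30 °C | Technique: OD615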
RAM network inh = inhibitors of the yeast RAM network; S. cerevisiae dse1pr::URA3 reporter, 5-FOA growth OD615, 2 d; analog-sensitive cbk1-as2 kinase mutant strain; inhibition, % at 50 µM; actives 1.8% (n = 190,000); AID 868;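 active = inhibition above a set limit, 3 SD over mean compound inhibition, cut at about 8.4% in these data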;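 note: 0% = DMSO-only wells with no growth and 100% = 10 µM 1-NA-PP1 full growth; inhibition rescues growth on 5-FOA so higher OD means more RAM inhibition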
Yeast growth inh = chemicals that inhibit yeast BB579 growth in restrictive medium (lifespan-shortening candidates); AID 804; inhibition, % at 10 µM; S. cerevisiae BB579 growth, OD615, 48 h; actives 0.51% (n = 140,000);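 active = inhibition above a set limit, 3 SD over the mean compound inhibition, cut at about 44% in these data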
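Assay system: S. cerevisiae DeaD strain BB579 yeast. Medium: CSMM-D restrictive synthetic medium containing dextrose (glucose). Times: 4 h cell preincubation, 48 h compound exposure, 30 °C humidified. Signal: OD615 turbidity measurement. Benchmarks: positive control amphotericin B 10 µg/mL.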
Starred values were filed as active, the others as inactive; . = not tested or not shown.

SMILES	WT yeast gro inh	Measles CPE	hDAT+cocaine	Yeast life ext	RAM network inh	Yeast growth inh
O=C(CSc1ncn[nH]1)NCc1ccccc1	88.5*	17.7	-0.303	-6.8	0.5	-28.2
O=C(O)c1c[nH]c(=O)c2ccccc12	11.9	.	.	.	4.6	.
Cc1ccsc1C(=O)N1CC(=O)Nc2ccccc21	-50.2	7.0	0.129	-7.7	0.8	-52.7
Cc1c(Cl)c(-c2n[nH]c(=S)n2-c2ccc(F)cc2)nn1C	-0.6	17.7	0.406	-7.9	-0.6	-49.3
Cc1ccc(CNC(=O)CNC(=O)c2c(C)nn(C)c2Cl)cc1	-22.6	.	.	.	0.9	.
C=CCn1c(SCc2cc(=O)n3ccsc3n2)nc2cc(Cl)ccc2c1=O	38.5	.	.	.	3.4	.
COc1cc(/C=C/C(=O)OCC(=O)Nc2ccc(NC(C)=O)cc2)cc(S(=O)(=O)N2CCc3ccccc32)c1OC	-31.4	.	.	.	10.3*	.
CCc1nnc(NS(=O)(=O)c2ccc(NC(=O)c3cccc(Cl)c3)cc2)s1	0.4	.	.	.	5.8	.
O=C(CCc1n[nH]c(=O)[nH]c1=O)N/N=C/c1ccco1	-8.5	.	.	.	0.8	.
O=C1C(Cl)=C(N2CCCCCC2)C(=O)N1c1ccccc1	22.7	6.4	-0.22	-6.1	3.4	-21.4
O=c1cc(/N=C/c2coc3c(ccc4ccccc43)c2=O)[nH]c(=S)[nH]1	-4.7	14.3	.	3.9	10.6*	-35.6
Cn1nnnc1SCC(=O)Nc1cc(S(=O)(=O)N2CCCC2)ccc1Cl	-7.0	.	.	.	-0.1	.
Nn1c(SCC(=O)Nc2ccc3c(c2)OCO3)nnc1-c1ccncc1	88.1*	14.0	.	-4.9	2.9	-35.8
COc1ccccc1C(CC(=O)c1ccccc1)CC(=O)c1ccccc1	31.2	.	.	.	11.3*	.
CN1CCN(Cc2cn[nH]c2-c2ccc(F)cc2F)[C@@H](c2ccccc2)C1	8.8	.	.	.	0.6	.
CC1CC(O)(Cc2ccccc2)C(C)CN1C (stereo not given)	-5.7	27.9	-0.525	0.0	1.0	-35.7
CCCCOC(=O)Cn1cnc2ccc(Br)cc2c1=O	13.2	7.2	1.93	14.9	-0.5	-31.1
O=C(/C=C/c1ccc2c(c1)OCCCO2)c1ccccc1O	66.9*	8.1	.	-1.9	6.2	-29.5
CNC(=O)c1cc2c(=O)n3cccc(C)c3nc2n(C(C)C)c1=N	12.4	5.9	0.894	-3.2	0.4	-31.4
N=c1c2c(n(Cc3ccc([N+](=O)[O-])cc3)c3c1CCC3)CCCC2	66.6*	.	.	.	1.4	.
CCCCNC(=S)N/N=C1\C(=O)c2cccc3cccc1c23	22.9	-0.2	-0.421	3.0	9.1*	-47.1
COc1ccc(/C=C/c2cc(=O)c3cc(Cl)ccc3o2)cc1	11.5	17.2	.	0.2	10.1*	-43.1
CC(C)(C)c1ccc(/C=N/NC(=S)NCc2ccccc2)cc1	-0.1	15.7	.	4.7	3.7	15.1
O=C(NCc1ccco1)c1cccnc1-c1nc2ccccc2s1	63.8*	5.0	.	-19.4	3.5	-13.0
O=C(CSc1ccc(-c2ccncc2)nn1)N1CCN(c2ccccc2)CC1	-3.2	.	.	.	3.4	.
SMILES	WT yeast gro inh	Measles CPE	hDAT+cocaine	Yeast life ext	RAM network inh	Yeast growth inh
COc1cccc(N2CCN(Cc3nc(N)nc(Nc4ccccc4OC)n3)CC2)c1	-3.6	5.3	0.142	15.8	-1.0	-33.4
CC(=O)Nc1ccc2nc(-c3ccco3)[nH]c2c1	10.1	.	.	.	2.6	.
Cc1cccc(-c2cc3nc4c(c(N5CCCC(O)C5)n3n2)CCC4)c1 (stereo not given)	16.8	14.6	3.4*	-19.4	-0.8	-64.0
O=C(Nc1cccnc1)Nc1cc(Cl)cc(Cl)c1	77.4*	.	.	.	-0.1	.
O=C(N1CCOCC1)N1CCN(S(=O)(=O)N2CCOCC2)CC1	-9.1	2.8	0.473	-6.5	0.5	-11.5
O=C(Nc1cccc(F)c1)N(Cc1ccc(Cl)cc1)CC(O)C(F)(F)F (stereo not given)	70.6*	15.2	0.205	-15.8	2.7	-15.1
O=C1NN=C(c2ccc(Cl)cc2)CC1c1cccc(Br)c1 (stereo not given)	76.9*	.	.	.	1.4	.
